From PubChem
An excerpt weighted towards active compounds, which were near 3.5% of everything screened.
MT stabilize HCS – stabilizes microtubules in HeLa cells; HeLa tubulin immunostaining HCS, 24 h; share of cells brighter than vehicle mean+2SD; % tubulin-high responders, % at 10 µM; 0.83% of 200,000 active; AID 2205;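 active means plate Z-score above 3 for both tubulin-high and condensed-nucleus cell shares, with cell loss under 80%, at 10 µM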;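 further: anti alpha tubulin signal scored within the nucleus-defined area of each cell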
BB579 growth dn – chemicals that inhibit yeast BB579 growth in restrictive medium (lifespan-shortening candidates); S. cerevisiae BB579 growth, OD615, 48 h; inhibition, % at 10 µM; 0.51% of 140,000 active; AID 804;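 active means inhibition above a set limit, 3 SD over the mean compound inhibition, cut at about 44% in these data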
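Test system: DeaD yeast strain BB579 / Buffer or medium: restrictive glucose-based CSMM-D medium / Doses: single 10 µM dose / Schedule: 4 h cell preincubation, 48 h compound exposure, 30 °C humidified / Technique: culture absorbance at 615 nm / Controls: amphotericin B positive control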
HMGR II inh – blocks class II HMG-CoA reductase of Enterococcus faecalis; 0.41% of 190,000 active; inhibition, % at 10 µM; purified E. faecalis HMGR, NADPH absorbance 340 nm kinetic; AID 1066;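 active means inhibition above a set limit, the median over all tested compounds plus 3 SD, cut at about 9.5% in these data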;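 further: enzyme runs in reverse so mevalonate oxidation gives rising NADPH absorbance; 0% = complete reaction with DMSO and 100% = background rate lacking mevalonate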
bCat nuc transl – beta-catenin nuclear translocation modulation; HeLa beta-catenin nuclear translocation, immunofluorescence imaging; nuclear translocation activity, % at 5 µM; 0.3% of 190,000 active;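 active means nuclear translocation activity above 50% at 5 µM, with a well cell count of 50 or more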;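 further: per-cell ratio of nuclear to cytoplasmic median beta-catenin stain intensity; plate controls were DMSO negative control for no effect and GSK-3 inhibitor IX positive control for full effect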
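Test system: human HeLa cells, endogenous beta-catenin. Times: 24 h compound exposure, 37°C. Measured by: beta-catenin immunofluorescence imaging with DAPI.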
RAM network inh – inhibitors of the yeast RAM network. 1.8% of 190,000 active. S. cerevisiae dse1pr::URA3 reporter, 5-FOA growth OD615, 2 d; analog-sensitive cbk1-as2 kinase mutant strain. AID 868. inhibition, % at 50 µM;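 active means inhibition above a set limit, 3 SD over mean compound inhibition, cut at about 8.4% in these data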;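 further: 0% = DMSO-only wells with no growth and 100% = 10 µM 1-NA-PP1 full growth; inhibition rescues growth on 5-FOA so higher OD means more RAM inhibition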
Yeast life ext – yeast lifespan extension. 0.68% of 130,000 active. S. cerevisiae growth with nicotinamide, OD615; deaD strain in restrictive glucose medium. inhibition of the nicotinamide effect, % at 10 µM;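 active means inhibition above a set limit, placed 3 SD over the median of all compounds, cut at about 26% in these data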;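 further: 0% = nicotinamide-treated wells and 100% = cells grown without nicotinamide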
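Buffer or medium: CSMM-D glucose medium, restrictive; test system: modified budding yeast, DeaD strain; compound: single dose 10 µM compound, 0.25% DMSO; schedule: culture preincubation 4 h, compound exposure 48 h, both 30 °C; detection: optical density (absorbance) at 615 nm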
* = called active by the depositor; x = no result given.

SMILES	MT stabilize HCS	BB579 growth dn	HMGR II inh	bCat nuc transl	RAM network inh	Yeast life ext
CCOC(=O)CSc1nnc(CCCCCN2C(=O)c3cccc4cccc(c34)C2=O)o1	3	-60	-1	0	11*	10
O=C(/C(=C/O)N=Nc1ccc(Cl)cc1)c1ccncc1	1	-31	1	-2	0	77*
Cc1cc2sc(C(=O)O)c(C)c2s1	3	58*	0	-1	1	x
Oc1c(Cl)cc(Cl)c2cccnc12	3	x	-2	2	-1	x
CCOC(=O)c1c(CSC(=N)N)n(-c2ccc(C)cc2)c2cc(Br)c(OC(C)=O)cc12	2	-93	-4	x	11*	-8
Cc1cccc(Nc2nnc(SCC(=O)NCc3cccs3)s2)c1	3	x	-1	0	8.5*	x
CSc1ccccc1-c1nnc(-c2ccccc2)o1	2	-62	1	2	2	-13
CC1CCc2sc(C(=O)N/N=C/c3ccc(O)cc3)cc2C1 (stereo not drawn)	x	x	x	-5	x	x
O=C(O)c1cncc(C#CCC2CCCCC2)c1	x	x	x	1	x	x
CCOc1ccccc1C(=O)Nc1ccccc1O	2	-20	1	x	0	-27
CN(C)c1ccc([C@@H]2[C@@H]([N+](=O)[O-])[C@H]3C=Cc4ccccc4N3[C@H]2C(=O)c2ccc(Cl)cc2)cc1	20	-9	-1	3	2	32*
COc1ccc(/C=N/Nc2nccnc2Cl)c(OC)c1	2	x	18*	0	1	x
CN1/C(=C\C=C2/SC(=S)N(CC(=O)O)C2=O)C(C)(C)c2ccccc21	5	x	-7	0	9.1*	x
CCOc1ccccc1-c1nnc(SCC(=O)Nc2ccccc2)o1	4	-38	4	-1	10*	-18
CCN(CC)C(=S)NC(=O)c1ccc(F)cc1	5	x	0	-3	0	x
Cc1cc([N+](=O)[O-])ccc1N=Nc1c(N)[nH]n(-c2ccccc2)c1=O	3	x	1	-4	8.6*	x
CCNS(=O)(=O)c1ccc(CCC(=O)Nc2cc(Cl)ccc2Oc2ccccc2)cc1	3	-32	-1	-1	11*	-14
Cc1cc(NC(=O)COC(=O)c2ccc(S(=O)(=O)N3CCCC3)cc2)no1	6	x	3	-6	2	x
CCC1C(c2ccccc2)N(C)C(c2ccccc2)CC1(O)c1ccccc1 (stereo not drawn)	7	x	-4	1	0	x
COc1ccc(-c2cc(C(=O)Nc3cc(C)nn3-c3ccccc3)no2)cc1OC	2	x	-1	-2	4	x
C=CCN(CC=C)S(=O)(=O)c1ccc2nc(NC(=O)C(C)C)sc2c1	16	-41	0	47	0	76*
CSc1ccc(C(=O)C2CCCN(C(=O)Cc3nonc3C)C2)cc1 (stereo not drawn)	4	x	-3	4	0	x
Cc1cccc(NNC(=O)c2c(F)cccc2Cl)c1	x	x	x	0	x	x
CCCCCCCC#Cc1ccccc1/C=N/S(=O)c1ccc(C)cc1 (stereo not drawn)	5	-38	1	x	-1	36*
CN1N=C(C(=O)Nc2ccc3c(c2)CCC3)CCC1=O	4	x	-2	-4	0	x
SMILES	MT stabilize HCS	BB579 growth dn	HMGR II inh	bCat nuc transl	RAM network inh	Yeast life ext
COC(=O)c1sccc1NC(=S)N1CCN(c2cc(C)ccc2C)CC1	17*	-54	2	-2	5	-3
CCc1ccc2c(c1)CCCN2C(=O)c1ccccc1C(=O)O	3	-42	-8	0	0	34*
COc1ccc(CC(=O)Nc2ccccc2N2CCCCC2)cc1OC	x	x	x	0	x	x
NC(=O)c1ccc2c(=O)n3c(-c4cc(Cl)c(N)c(Cl)c4)csc3nc2c1	x	x	x	66*	x	x
Cc1ccc2nc(NC(=O)CSc3nnc(C)c(=O)n3N)sc2c1	2	-28	0	-1	8.9*	1
CSc1nc(Cl)c(Cc2ccc(OC(C)C)cc2)c(N(C)C)n1	5	-11	-6	0	8.9*	8
CC1CCc2cc(F)cc3c(O)c(C(=O)NCC4CCCO4)c(=O)n1c23 (stereo not drawn)	2	-66	2	0	11*	-1
OCCN1CCN(Cc2cc(Cl)c3cccnc3c2O)CC1	2	22	-4	x	-1	14
O=C(c1cccnc1)N1CCC(Oc2ccc(C(=O)N3CCCC(O)C3)cc2)CC1 (stereo not drawn)	3	x	1	1	-1	x
COc1ccc(-n2cc(C(=O)O)c(=O)cc2C)cc1	2	x	-3	1	-1	x
O=C(CSCc1ccccc1)Nc1ccc2c(c1)OCO2	2	-21	4	-2	1	-2
Cc1[nH]c2ccccc2c1N=Nc1ccccc1C(=O)O	4	-68	-4	-4	9.8*	4
O=C(O)CC(NC(=O)c1sc2ccccc2c1Cl)c1ccc(OC2CCCC2)cc1 (stereo not drawn)	3	x	3	1	9.6*	x
O=C(COC(=O)c1ccc(Cl)cc1O)NC(=O)C1CCCCC1	4	x	-5	-4	4	x
COCCCNC(=O)c1c(N)n(/N=C/c2cccnc2)c2nc3ccccc3nc12	3	-36	-4	4	11*	-19
CCOc1cc(S(=O)(=O)N2CCC(Cc3ccccc3)CC2)c(OCC)cc1-n1cnnn1	3	-34	2	-8	5	-8
CCC(CC)C(=O)c1c[nH]c(C(=O)NCc2cccs2)c1	2	x	11*	1	1	x
O=C(CSc1nnc(SCc2ccc(Cl)cc2)s1)N/N=C/c1ccccc1C(=O)O	x	x	x	1	x	x
CSc1nc(C)cc(OCC(=O)N/N=C/c2ccccc2O)n1	17*	-47	0	94*	2	-3
CCCOc1c(OC)cccc1C1CC(=O)Nc2cc(OC)c(OC)c(OC)c21 (stereo not drawn)	3	-13	-1	x	4	-1
Cc1cccc(-c2nnc(SCC(=O)C(C)(C)C)n2C)c1	x	x	x	0	x	x
CCN(CC)S(=O)(=O)c1cc(OC)c(Cl)cc1OC	1	x	3	-1	-1	x
O=C(COC(=O)C1CSC2(c3ccc(F)cc3)CCC(=O)N12)NC(=O)NC1CCCC1 (stereo not drawn)	3	x	-5	1	4	x
